Laboratory results from ChEMBL document CHEMBL1777718, “Synthesis and cytotoxicity of 17a-aza-D-homo-androster-17-one derivatives” (Bioorg Med Chem Lett, 2011).

Columns and labels:
[1] = Cytotoxicity against human SMMC-7404 cells assessed as reduction in optical density by MTT assay relative to control; assay type: functional, cell-based
How it was run: (§1)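 MTT assay read as optical density. IC50 is the concentration that cut optical density of treated cells by 50% relative to untreated cells. Values are means of three independent determinations.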

[2] = test system: HeLa; assay: Cytotoxicity against human HeLa cells assessed as reduction in optical density by MTT assay relative to control; assay type: functional, cell-based; how it was run: as §1

SMILES | IC50 [1] [µM] | IC50 [2] [µM]
C[C@]12CC/C(=N/O)C=C1/C(=N\O)C[C@@H]1[C@@H]2CC[C@]2(C)NC(=O)CC[C@@H]12 | > 200 | 15.1
C[C@]12CC/C(=N\NC(N)=S)C=C1/C(=N\NC(N)=S)C[C@@H]1[C@@H]2CC[C@]2(C)NC(=O)CC[C@@H]12 | 80.5 | 28.8
C[C@]12CCC(O)C=C1C(O)C[C@@H]1[C@@H]2CC[C@]2(C)NC(=O)CC[C@@H]12 (stereo partly drawn) | > 200 | 18.8
C[C@]12CCC(O)CC1C(O)C[C@@H]1[C@@H]2CC[C@]2(C)NC(=O)CC[C@@H]12 (stereo partly drawn) | 124 | 14
C[C@]12CCC(=O)CC1C(=O)C[C@@H]1[C@@H]2CC[C@]2(C)NC(=O)CC[C@@H]12 (stereo partly drawn) | 60.8 | 53.6
C[C@]12CCC(=O)C=C1C(=O)C[C@@H]1[C@@H]2CC[C@]2(C)NC(=O)CC[C@@H]12 | > 200 | 102
C[C@]12CC[C@H](O)CC1=CC[C@@H]1[C@@H]2CC[C@]2(C)NC(=O)CC[C@@H]12 | > 200 | 65.9
C[C@]12CC/C(=N/O)CC1/C(=N\O)C[C@@H]1[C@@H]2CC[C@]2(C)NC(=O)CC[C@@H]12 (stereo partly drawn) | 184 | 75.7
CC(=O)O[C@H]1CC[C@@]2(C)C(=CC[C@@H]3[C@@H]2CC[C@]2(C)NC(=O)CC[C@@H]32)C1 | > 200 | 37.6
